MEX-5 binding: C. elegans MEX-5 TCR-2 RNA binding activity; 300,000 compounds, 0.38% hits; activity score (negative = inhibition of binding), % at 10 µM; AID 1832; MEX-5/FITC-TCR2 RNA binding, fluorescence polarization; active compounds read low;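 active means inhibition past about -25% in most replicates, and total fluorescence under double the plate's negative control median, limit read from the data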
Target sequence (Q9XUB2 whole entry, looked up): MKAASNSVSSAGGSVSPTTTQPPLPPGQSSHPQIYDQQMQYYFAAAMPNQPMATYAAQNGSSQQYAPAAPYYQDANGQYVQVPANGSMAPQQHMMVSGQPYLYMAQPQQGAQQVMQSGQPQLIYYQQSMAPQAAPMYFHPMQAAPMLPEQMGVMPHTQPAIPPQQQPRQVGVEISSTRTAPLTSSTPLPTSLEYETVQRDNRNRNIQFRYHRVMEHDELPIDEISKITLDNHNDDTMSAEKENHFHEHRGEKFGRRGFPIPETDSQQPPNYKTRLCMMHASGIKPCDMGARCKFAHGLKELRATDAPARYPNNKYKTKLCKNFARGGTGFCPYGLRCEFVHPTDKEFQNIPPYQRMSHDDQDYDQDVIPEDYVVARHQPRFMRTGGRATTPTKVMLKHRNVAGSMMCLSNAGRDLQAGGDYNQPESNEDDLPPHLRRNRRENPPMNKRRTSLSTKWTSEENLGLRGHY
DNA FID counter: fluorescent intercalator displacement, NS3 helicase counter-screen | DNA fluorescent intercalator displacement, fluorescence | inhibition, % at 7.9 µM | 290,000 compounds, 0.17% hits | AID 1845; in the data active means inhibition above about 37%;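 further: higher means more ethidium bromide displaced from hairpin DNA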
NRP1-CendR mod: modulators of CendR peptide binding to human neuropilin-1; O14786; FAM-RPARPAR peptide binding to NRP-1, fluorescence polarization; inhibition, % at 25 µM; 360,000 compounds, 0.85% hits; AID 602438;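 active means inhibition or corrected inhibition above about 18%, plus a signal ratio from 0.5 to 1.5, limit read from the data, passing the limit was not always enough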
HCV core dimer: HCV core protein dimerization inhibition. TR-FRET GST/Flag-core106 dimerization, 1536-well. inhibition, % at 5 µM. 300,000 compounds, 0.33% hits. AID 1899;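 active means inhibition above the mean of all tested compounds plus 3 SD, set per screening campaign, cut at about 45% in these data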
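test system = GST/Flag-tagged HCV core106 proteins | probe or stimulus = Eu donor and XL665 acceptor anti-tag antibodies | times = compound-protein-antibody incubation 4 h at 22.5 °C | signal = TR-FRET, excitation 340 nm, emission 617 and 671 nm | measure = percent inhibition of core106 dimerization signal | controls = wells lacking GST-core106 and wells with excess unlabelled core106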
Of the large screens only hits and unclear results are named; the others gave an inactive call; ! = not active in a repeat. This is a sample that favours compounds with a hit; in the whole collection about 1.5% have one here.

N/C(=N\OC(=O)c1ccc(Cl)c(Cl)c1)c1ccccn1	none
Cc1ccccc1NC(=S)NCc1ccc2c(c1)cc(C)n2C	none
C[C@@H]1CN([C@@H](C)CO)C(=O)Cc2cc(NS(=O)(=O)c3ccccc3)ccc2O[C@H]1CN(C)S(C)(=O)=O	NRP1-CendR mod 20.7 (no result: MEX-5 binding, DNA FID counter, HCV core dimer)
Cc1ccc(-c2csc(C3=C(O)CN(NC(=O)c4ccc([N+](=O)[O-])cc4)C3=N)n2)cc1	HCV core dimer 48.1
CC1(C)NC(=O)N(CC(=O)OCC(=O)c2ccc(Cl)s2)C1=O	none (no result: MEX-5 binding, DNA FID counter, HCV core dimer)
Cc1ccc(C(=O)N(Cc2sccc2C)C2CCS(=O)(=O)C2)cc1 (stereo unspecified)	none
CN1CCOc2c1cnn(CCO)c2=O	none (no result: MEX-5 binding, DNA FID counter, HCV core dimer)
COC(=O)c1cc(C)nc2c1C(=O)C(=O)C=C2N1CCOCC1	NRP1-CendR mod 28.7
CCOC(=O)c1ccc(N2CSC3=C(C#N)C(c4ccc(OC)cc4OC)CC(=O)N3C2)cc1 (stereo unspecified)	none
O=C(NCCc1nc2ccccc2[nH]1)c1ccco1	none
Cc1cccc(N2CCN(C(=O)c3ccc4c(c3)NC(=O)C(CSCc3ccc(F)cc3)N4)CC2C)c1 (stereo unspecified)	HCV core dimer 64 (no result: NRP1-CendR mod)
Nc1ncnc2c1ncn2C1OC(CO)C2OC21 (stereo unspecified)	NRP1-CendR mod 24.2 (no result: MEX-5 binding, DNA FID counter, HCV core dimer)
O=C(c1ccco1)N1CCN(C(=O)c2ccccc2OC(=O)C23CC4CC(CC(C4)C2)C3)CC1	NRP1-CendR mod 20 (no result: HCV core dimer)
CN(C)CCOC(=O)C1(c2ccccc2)CCOCC1	NRP1-CendR mod 24!
O=c1[nH]n2c(C(F)(F)F)cc(C3CC3)nc2c1N=Nc1ccccc1	NRP1-CendR mod 23.7
COc1cc(C(=O)COC(=O)c2ccc([N+](=O)[O-])o2)cc(OC)c1OC	NRP1-CendR mod 21.4 (no result: MEX-5 binding, DNA FID counter, HCV core dimer)
COC(=O)[C@@]12C[C@@H](CC(=O)N3CCCCC3)C(=O)N(Cc3ccco3)C1=CCC(C)(C)C2	none (no result: MEX-5 binding, DNA FID counter, HCV core dimer)
Cc1ccc(C)c(N(CC(=O)N/N=C/c2ccc(-c3ccc([N+](=O)[O-])cc3)o2)S(=O)(=O)c2ccccc2)c1	HCV core dimer 52.3
O=C(Nc1nc2ccccc2[nH]1)c1ccc(Cl)c(S(=O)(=O)N2CCCC2)c1	NRP1-CendR mod 33.6
C=Cc1ccc(CC2(C)C(=O)Nc3ccc(Cl)cc32)cc1 (stereo unspecified)	none (no result: MEX-5 binding, DNA FID counter, HCV core dimer)
O=C(NCc1ccccc1)C1=C[C@@H](C2CC2)C[C@@H](OCc2ccc(CO)cc2)O1	none
COc1ccc(-c2ccc(CN3C(C(C)C)C(=O)N(Cc4cn(CCC5OCCO5)nn4)CCS3(=O)=O)cc2)cc1 (stereo unspecified)	none (no result: MEX-5 binding, DNA FID counter, HCV core dimer)
CCC1=C(OC(=O)N(CC)CC)N2C(=O)OC(=NCc3ccccc3)[C@]2(C)[C@H]2C1=CC[C@H]1C(=O)N(CC)C(=O)[C@H]12	none (no result: DNA FID counter)
O=C([C@@H]1CC=C[C@@H]2CCN(C3CCCCC3)C(=O)[C@@H]21)N1CCN(c2ccccc2)CC1	NRP1-CendR mod 23.4 (no result: DNA FID counter)
Cc1ccc(-c2cc(C(F)F)n3ncc(C(=O)Nc4c(C)nn(Cc5c(Cl)cccc5Cl)c4C)c3n2)cc1	none
COc1ccccc1CCC(=O)Nc1ccc2c(c1)c(=O)n(C)n2C	none (no result: MEX-5 binding, DNA FID counter, HCV core dimer)
O=C(/C=C/c1ccccc1[N+](=O)[O-])OCC(=O)N1CCN(c2ccccc2)CC1	none (no result: MEX-5 binding, DNA FID counter, HCV core dimer)
Cc1ccc2nc(-c3cccc(Br)c3)c(Cc3ccccc3)n2c1	none (no result: MEX-5 binding, DNA FID counter, HCV core dimer)
OC(CN1CCN(c2ccccc2)CC1)Cn1c2ccccc2c2ccccc21 (stereo unspecified)	NRP1-CendR mod 25.0
CCOc1ccc(NC(=O)C2CC(=O)N3CCCN=C3S2)cc1 (stereo unspecified)	HCV core dimer 50.0
Cc1ccc(Cn2c(/C=C/c3ccco3)nc3ccccc32)cc1	none
O=C(NNC(=O)c1ccccc1F)c1ccco1	none
NC(=O)c1oc2ccccc2c1NC(=O)c1nc2ccccc2s1	NRP1-CendR mod 24
CSc1cccc(CN2CCN(Cc3ccccc3)C(CCO)C2)c1 (stereo unspecified)	NRP1-CendR mod 24.3
COc1cccc(Nc2nc(C(N)Cc3ccc(Cl)cc3)cs2)n1 (stereo unspecified)	none (no result: MEX-5 binding, DNA FID counter, HCV core dimer)
COc1cc(C(=O)NC(C)Cc2ccccn2)ccc1OC1CCN(C(C)=O)CC1 (stereo unspecified)	NRP1-CendR mod 20 (no result: HCV core dimer)
CC(C)CC1C(=O)N(Cc2cn(CC3CCCCC3)nn2)CCS(=O)(=O)N1Cc1ccc(-c2cccc(C#N)c2)cc1 (stereo unspecified)	none (no result: MEX-5 binding, DNA FID counter, HCV core dimer)
COc1ccc(-c2sc3ccccc3c2-c2cc(OC)ccc2C=O)cc1	none (no result: MEX-5 binding, DNA FID counter, HCV core dimer)
CCOc1cccc2sc(N(CCCN(C)C)C(=O)c3ccc(S(=O)(=O)N(C)Cc4ccccc4)cc3)nc12	DNA FID counter 39
CSc1ccccc1NC(=O)C1(C)CCN1C(=O)Cc1ccccc1Cl (stereo unspecified)	none (no result: MEX-5 binding, DNA FID counter, HCV core dimer)
CCCSc1ccc([C@H]2N[C@@](CC(C)C)(C(=O)OC)[C@H]3C(=O)N(CC)C(=O)[C@@H]23)cc1	none (no result: MEX-5 binding, DNA FID counter, HCV core dimer)
Cc1cc2cc(CNC(=O)c3ccc(S(=O)(=O)N4CCCC4)cc3)ccc2n1C	NRP1-CendR mod 26
Cc1ccc(S(=O)(=O)N(CCC(=O)Nc2ccc(OC(F)(F)F)cc2)c2ccccc2)cc1	NRP1-CendR mod 40
CC(C)(C)NC(=O)C(c1ccnc2ccccc12)n1c(=O)c(-c2cc3ccccc3[nH]2)nc2ccccc21 (stereo unspecified)	none (no result: MEX-5 binding, DNA FID counter, HCV core dimer)
COc1ccc(-c2oc(NC(=O)c3ccc(C)cc3)c(C#N)c2-c2ccc(OC)cc2)cc1	HCV core dimer 60
O=C(Nc1cccc(S(=O)(=O)N2CCCCC2)c1)c1ccc([N+](=O)[O-])o1	NRP1-CendR mod 36
CCCCOc1ccc(C2C3CN(C(=O)OCC)CC=C3C(C#N)=C(N)C2(C#N)C#N)cc1OC (stereo unspecified)	none
Cc1ccccc1N=Nc1c(C)[nH]n(C(N)=S)c1=O	none
CC(C)C[C@@H](CN1CCCC1CN1C(=S)NC[C@@H]1Cc1ccccc1)N1C[C@H](Cc2ccccc2)N(CCc2ccccc2)C1=S (stereo partly specified)	none (no result: MEX-5 binding, DNA FID counter, HCV core dimer)
CCOC(=O)C1CCN(C(=O)CCC(=O)NNc2nc3ccccc3c3nc(C)nn23)CC1	MEX-5 binding -48.0
CCOC(=O)c1c(N)sc2c1CCC(CC)C2 (stereo unspecified)	none
Cc1cc(-c2nc3c4c5c(sc4[nH]c(=O)n3n2)CCC5)c(C)o1	HCV core dimer 55.4
O=C1c2cc([N+](=O)[O-])cc3cc([N+](=O)[O-])cc(c23)C(=O)N1c1ccccn1	NRP1-CendR mod 28
CC(=O)c1sc2nc(CSc3nnnn3-c3ccccc3)[nH]c(=O)c2c1C	HCV core dimer 73.7
O=C(CN(c1cccc(Br)c1)S(=O)(=O)c1ccccc1)N/N=C/c1cc([N+](=O)[O-])ccc1O	NRP1-CendR mod 49.7 (no result: DNA FID counter)
CC(C)c1ccc(/C=c2\sc3nc(-c4ccncc4)nn3c2=O)cc1	none
Cc1cc2cc(C)c(SCC(=O)NCc3ccco3)nc2cc1C	none
Cc1ccc(NC(=O)CCNC(=O)c2ccc([N+](=O)[O-])cc2)cc1S(=O)(=O)N(C)C	NRP1-CendR mod 39.1
COc1ccc(OC)c(C2C3CN(C(C)C)CC=C3C(C#N)=C(N)C2(C#N)C#N)c1 (stereo unspecified)	MEX-5 binding -38.3
CC(C)(C)c1nc(SCC(=O)NCc2ccco2)c2ccccc2n1	NRP1-CendR mod 26
O=C(NCc1ccco1)c1c2c(nc3ccccc13)CCC2	HCV core dimer 91
CC(OC(=O)C1CCN(S(=O)(=O)c2ccc3c(c2)OCCO3)CC1)C(=O)NC1(C#N)CCCCC1 (stereo unspecified)	none (no result: MEX-5 binding, DNA FID counter, HCV core dimer)
CCc1nc2c(OCCn3cccc3)cccn2c1N(C)C(=O)CC(C)C	none (no result: MEX-5 binding, DNA FID counter, HCV core dimer)

Assay outcomes deposited in PubChem BioAssay by several laboratories.
